Measurements gathered from unrelated publications.
Compare with care: the assays were run in different laboratories.
Htr2a: 5-hydroxytryptamine receptor 2A (Htr2a, Mus musculus, UniProt P35363)
Short transient receptor potential channel 5: Short transient receptor potential channel 5 (Mus musculus, UniProt Q9QX29)

Structure (SMILES) | target | assay | test system | conditions | measurement | result
COc1cc2c(cc1OC)CN(CCc1ccc(NC(=O)c3cccc4c(=O)c5cccc(OC)c5[nH]c34)cc1)CC2 | Beta-3 adrenergic receptor (ADRB3, Homo sapiens, UniProt P13945) | cell-free assay |  |  | Ki | > 10 µM
COc1cc(CCN)c(OC)cc1C#N | Htr2a | G protein activation, agonist, BRET |  |  | EC50 | 0.32 µM
Cc1ccc(OCC(=O)N[C@@H](Cc2c[nH]c3ccccc23)C(=O)OC(C)C)cc1 | Cytochrome P450 3A4 (CYP3A4, Homo sapiens, UniProt P08684) | enzyme activity, inhibitor | human, liver microsomes | 30 min, midazolam probe | IC50 | > 50 µM
CNCCCN1c2ccccc2CCc2ccccc21 | Short transient receptor potential channel 5 | ion current, inhibitor, patch clamp |  |  | IC50 | 10.3 µM
COc1cc(CCNC(C)c2ccccc2O)c(OC)cc1Br (centres unmarked) | Htr2a | G protein activation, agonist, BRET |  |  | EC50 | 0.00094 µM
CC(=O)c1c(C)c2cnc(Nc3ccc(C4CCN(CCS(C)(=O)=O)CC4)cn3)nc2n(C2CCCC2)c1=O | Cytochrome P450 1A2 (CYP1A2, Homo sapiens, UniProt P05177) | enzyme activity, inhibitor | human, liver microsomes |  | IC50 | > 10 µM
CN(C)CCCN1c2ccccc2CCc2ccccc21 | Short transient receptor potential channel 5 | ion current, inhibitor, patch clamp |  |  | IC50 | 11.7 µM
CN1CC[C@@]2(C)c3cc(OC(=O)Nc4ccccc4)ccc3N(C)[C@@H]12 | Aldehyde dehydrogenase, mitochondrial (ALDH2, Homo sapiens, UniProt P05091) | enzyme activity, inhibitor, fluorescence |  |  | IC50 | < 10 µM
